Test results: ChEMBL document CHEMBL1147539, “Synthesis and biological evaluation of novel, selective, nonsteroidal glucocorticoid receptor antagonists” (Bioorg Med Chem Lett, 2004)
Values belong to the molecule of their own block, whether it stands above or below them.

Experiments:
[1] = biological target: T1, Glucocorticoid receptor (Homo sapiens, UniProt P04150); experiment: Displacement of [3H]dexamethasone from human Glucocorticoid receptor (GR); Value ranges from 150-220 nM
T1 sequence (P04150 whole entry): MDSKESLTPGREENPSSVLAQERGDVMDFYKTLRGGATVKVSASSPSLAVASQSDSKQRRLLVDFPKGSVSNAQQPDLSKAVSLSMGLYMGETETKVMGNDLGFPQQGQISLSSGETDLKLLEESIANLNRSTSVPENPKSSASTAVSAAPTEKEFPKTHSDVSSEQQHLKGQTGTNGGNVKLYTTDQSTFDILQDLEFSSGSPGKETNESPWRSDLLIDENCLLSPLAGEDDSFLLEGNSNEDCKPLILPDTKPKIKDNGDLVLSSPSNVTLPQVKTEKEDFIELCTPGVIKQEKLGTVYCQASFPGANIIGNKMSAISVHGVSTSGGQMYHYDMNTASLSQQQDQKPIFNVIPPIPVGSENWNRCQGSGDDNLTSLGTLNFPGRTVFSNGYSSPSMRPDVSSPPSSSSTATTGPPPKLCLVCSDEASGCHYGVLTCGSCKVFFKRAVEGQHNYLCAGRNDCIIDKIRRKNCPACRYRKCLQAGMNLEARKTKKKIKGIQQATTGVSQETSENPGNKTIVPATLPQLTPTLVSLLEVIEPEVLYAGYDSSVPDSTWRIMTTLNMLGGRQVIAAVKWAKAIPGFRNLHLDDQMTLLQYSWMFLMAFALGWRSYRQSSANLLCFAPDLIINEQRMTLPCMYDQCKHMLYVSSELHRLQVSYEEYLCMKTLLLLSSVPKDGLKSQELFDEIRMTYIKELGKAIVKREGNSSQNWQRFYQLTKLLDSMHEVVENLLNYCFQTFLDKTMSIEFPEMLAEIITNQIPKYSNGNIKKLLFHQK
In short: (§1)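 Binding to human GR; IC50 reported as the geometric mean of two experiments (three for some values), each run in duplicate, with the range of the experiments given.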

[2] = biological target: T1, Glucocorticoid receptor; experiment: Displacement of [3H]dexamethasone from human Glucocorticoid receptor (GR); Value ranges from 681-974 nM; in short: as §1
[3] = biological target: T1, Glucocorticoid receptor; experiment: Effect on human Glucocorticoid receptor (GR) in a whole cell assay to measure functional cellular GR-antagonism (GRAF)
[4] = biological target: T1, Glucocorticoid receptor; experiment: Displacement of [3H]dexamethasone from human Glucocorticoid receptor (GR); Value ranges from 39-94 nM
[5] = biological target: T1, Glucocorticoid receptor; experiment: Displacement of [3H]dexamethasone from human Glucocorticoid receptor (GR); Value ranges from 949-1169 nM; in short: as §1
[6] = biological target: T2, Androgen receptor (Homo sapiens, UniProt P10275); experiment: Displacement of [3H]mibolerone from human Androgen receptor
T2 sequence (P10275 whole entry): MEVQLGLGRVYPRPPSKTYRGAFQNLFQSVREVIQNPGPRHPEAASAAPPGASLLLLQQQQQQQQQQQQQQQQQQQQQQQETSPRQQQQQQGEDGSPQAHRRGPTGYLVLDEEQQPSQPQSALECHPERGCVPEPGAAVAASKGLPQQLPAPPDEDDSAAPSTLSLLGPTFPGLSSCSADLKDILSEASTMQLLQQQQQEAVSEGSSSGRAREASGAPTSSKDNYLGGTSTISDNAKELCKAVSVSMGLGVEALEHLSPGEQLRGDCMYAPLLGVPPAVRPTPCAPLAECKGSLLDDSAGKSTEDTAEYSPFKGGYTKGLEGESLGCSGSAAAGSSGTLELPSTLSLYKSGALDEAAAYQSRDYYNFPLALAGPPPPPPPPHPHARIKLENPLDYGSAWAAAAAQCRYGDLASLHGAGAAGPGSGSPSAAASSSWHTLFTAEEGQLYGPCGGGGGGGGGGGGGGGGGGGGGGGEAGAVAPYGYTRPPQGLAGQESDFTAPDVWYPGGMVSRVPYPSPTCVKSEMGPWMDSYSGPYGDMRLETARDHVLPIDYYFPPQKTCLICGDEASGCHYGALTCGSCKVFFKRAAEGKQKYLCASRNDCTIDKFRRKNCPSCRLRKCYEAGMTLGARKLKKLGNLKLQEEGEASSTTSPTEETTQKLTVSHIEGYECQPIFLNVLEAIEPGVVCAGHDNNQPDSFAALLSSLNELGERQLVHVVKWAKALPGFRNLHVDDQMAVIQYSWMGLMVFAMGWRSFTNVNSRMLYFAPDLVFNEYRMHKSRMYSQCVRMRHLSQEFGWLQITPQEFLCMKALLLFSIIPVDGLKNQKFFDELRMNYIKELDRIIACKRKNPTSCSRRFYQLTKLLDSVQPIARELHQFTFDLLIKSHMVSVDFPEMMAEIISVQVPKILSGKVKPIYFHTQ

[7] = biological target: T3, Estrogen receptor (Homo sapiens, UniProt P03372); experiment: Displacement of [3H]estradiol from human estrogen receptor alpha
T3 sequence (P03372 whole entry): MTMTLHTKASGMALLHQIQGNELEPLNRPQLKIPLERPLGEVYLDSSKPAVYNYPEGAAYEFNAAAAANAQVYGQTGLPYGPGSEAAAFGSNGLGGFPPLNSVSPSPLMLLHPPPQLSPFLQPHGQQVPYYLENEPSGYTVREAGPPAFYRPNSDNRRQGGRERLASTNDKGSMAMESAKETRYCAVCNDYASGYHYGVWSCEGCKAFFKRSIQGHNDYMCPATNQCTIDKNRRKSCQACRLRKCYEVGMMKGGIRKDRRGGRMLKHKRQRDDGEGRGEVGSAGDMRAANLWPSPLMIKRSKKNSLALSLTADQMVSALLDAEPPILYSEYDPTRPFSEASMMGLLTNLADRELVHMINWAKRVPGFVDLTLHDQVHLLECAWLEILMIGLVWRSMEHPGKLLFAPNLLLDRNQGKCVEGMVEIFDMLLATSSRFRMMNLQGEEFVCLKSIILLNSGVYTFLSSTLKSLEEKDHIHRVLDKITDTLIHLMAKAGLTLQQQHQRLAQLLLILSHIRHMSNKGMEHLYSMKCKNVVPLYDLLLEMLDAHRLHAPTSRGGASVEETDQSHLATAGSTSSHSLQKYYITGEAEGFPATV
In short: (§2)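 Human steroid receptor (PR, MR, AR, ERα) binding measured by radioligand displacement, with IC50s determined in duplicate. Values without a range come from a single experiment, and values with a range are geometric means of repeat experiments.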

[8] = biological target: T1, Glucocorticoid receptor; experiment: Displacement of [3H]dexamethasone from human Glucocorticoid receptor (GR); Value ranges from 2-2 nM
[9] = biological target: T4, Mineralocorticoid receptor (Homo sapiens, UniProt P08235); experiment: Displacement of [3H]aldosterone from human Mineralocorticoid receptor; in short: as §2
T4 sequence (P08235 whole entry): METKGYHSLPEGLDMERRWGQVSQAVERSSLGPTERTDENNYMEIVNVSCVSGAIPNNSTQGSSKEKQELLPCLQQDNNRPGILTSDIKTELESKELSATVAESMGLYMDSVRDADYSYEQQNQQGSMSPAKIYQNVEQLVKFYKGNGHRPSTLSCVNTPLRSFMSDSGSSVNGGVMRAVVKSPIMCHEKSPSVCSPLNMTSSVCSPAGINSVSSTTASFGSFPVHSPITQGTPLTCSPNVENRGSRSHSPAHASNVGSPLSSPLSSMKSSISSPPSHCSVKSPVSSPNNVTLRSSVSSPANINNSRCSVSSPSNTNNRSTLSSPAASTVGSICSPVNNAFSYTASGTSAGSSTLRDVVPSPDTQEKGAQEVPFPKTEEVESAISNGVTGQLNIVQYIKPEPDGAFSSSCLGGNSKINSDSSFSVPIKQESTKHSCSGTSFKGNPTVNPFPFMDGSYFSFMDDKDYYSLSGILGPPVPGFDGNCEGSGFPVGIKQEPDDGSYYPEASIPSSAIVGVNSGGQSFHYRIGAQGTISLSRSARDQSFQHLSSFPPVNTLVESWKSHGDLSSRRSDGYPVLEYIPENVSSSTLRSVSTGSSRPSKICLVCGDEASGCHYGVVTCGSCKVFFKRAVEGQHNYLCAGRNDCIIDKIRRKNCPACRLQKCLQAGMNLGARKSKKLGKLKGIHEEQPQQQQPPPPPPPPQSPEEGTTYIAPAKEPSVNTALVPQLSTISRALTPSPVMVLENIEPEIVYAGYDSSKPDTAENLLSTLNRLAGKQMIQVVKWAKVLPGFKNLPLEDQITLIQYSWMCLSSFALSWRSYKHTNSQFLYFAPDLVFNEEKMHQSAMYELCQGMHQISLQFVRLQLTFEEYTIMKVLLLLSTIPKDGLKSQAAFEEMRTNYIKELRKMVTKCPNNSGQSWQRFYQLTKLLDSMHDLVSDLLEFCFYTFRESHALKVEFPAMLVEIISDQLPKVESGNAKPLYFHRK

[10] = biological target: T1, Glucocorticoid receptor; experiment: Displacement of [3H]dexamethasone from human Glucocorticoid receptor (GR); Value ranges from 379-840 nM; in short: as §1
[11] = biological target: T1, Glucocorticoid receptor; experiment: Displacement of [3H]dexamethasone from human Glucocorticoid receptor (GR); Value ranges from 215-217 nM; in short: as §1
[12] = biological target: T1, Glucocorticoid receptor; experiment: Displacement of [3H]dexamethasone from human Glucocorticoid receptor (GR); Value ranges from 3-3 nM
[13] = biological target: T1, Glucocorticoid receptor; experiment: Displacement of [3H]dexamethasone from human Glucocorticoid receptor (GR); Value ranges from 44-53 nM

IC50 [2]: 812 nM
IC50 [3]: 665 nM
SMILES: COc1ccccc1C1Oc2cccc(OC)c2-c2ccc(NS(C)(=O)=O)cc21 (configuration not stated)

IC50 [3]: 388 nM
IC50 [4]: 61 nM
SMILES: CCOC(=O)c1ccc(C2Oc3cccc(OC)c3-c3ccc(NS(C)(=O)=O)cc32)cc1 (configuration not stated)

IC50 [11]: 216 nM
SMILES: COc1cccc2c1-c1ccc(NS(C)(=O)=O)cc1C(c1cccc(O)c1)O2 (configuration not stated)

IC50 [6]: > 10000 nM
IC50 [3]: 147 nM
IC50 [7]: > 10000 nM
IC50 [9]: 2150 nM
IC50 [12]: 3 nM
SMILES: COc1cccc2c1-c1ccc(NS(C)(=O)=O)cc1C(c1cccc(Cl)c1)O2 (configuration not stated)

IC50 [13]: 48 nM
IC50 [3]: 434 nM
SMILES: COc1cccc2c1-c1ccc(NS(C)(=O)=O)cc1C(c1cccc(Oc3ccccc3)c1)O2 (configuration not stated)

Second part, the molecule before the results:

SMILES: CS(=O)(=O)Nc1ccc2c(c1)C(c1ccccc1)Oc1cccc(CO)c1-2 (configuration not stated)
IC50 [1]: 180 nM

SMILES: COc1cccc2c1-c1ccc(N(C)S(C)(=O)=O)cc1C(c1ccccc1)O2 (configuration not stated)
IC50 [3]: 210 nM
IC50 [5]: 1050 nM

SMILES: CS(=O)(=O)Nc1ccc2c(c1)C(c1ccccc1)Oc1cccc(OC(F)F)c1-2 (configuration not stated)
IC50 [6]: 8730 nM
IC50 [3]: 57 nM
IC50 [7]: > 10000 nM
IC50 [8]: 2 nM
IC50 [9]: 162 nM

SMILES: CCNc1ccc2c(c1)C(c1ccccc1)Oc1cccc(OC)c1-2 (configuration not stated)
IC50 [3]: 382 nM
IC50 [10]: 564 nM
